In ChEMBL document CHEMBL1926577, “Novel 1,3,4-heterodiazole analogues: synthesis and in-vitro antitumor activity” (2012):

Legend:
Assay type in all cases: functional
CCRF-CEM = assay: Growth inhibition of human CCRF-CEM cells at 10 uM after 48 hrs by coulter counter method; settings: read-out: GI
Summary of the method: (§1)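 NCI 60-cell-line panel, single dose. Compound dissolved first in DMSO, then diluted in phosphate-buffered saline so that every final dilution held under 1% DMSO. Duplicate wells received cells at 6 × 10⁴ cells/ml. Controls held PBS/DMSO at the same dilution. Plates were incubated 48 h at 37 °C under 5% CO₂. Cells were then diluted 10-fold in saline and counted on a Coulter counter, with counts corrected for the dilution. Results are given as percent growth inhibition.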

HL-60(TB) = assay: Growth inhibition of human HL-60(TB) cells at 10 uM after 48 hrs by coulter counter method; settings: HL-60, 48 h, read-out: GI
Summary of the method: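 Single-dose screen on the NCI 60-line panel (leukemia subpanel). Compound is dissolved in DMSO and diluted in PBS, with final DMSO below 1%. Duplicate wells hold 6 × 10⁴ cells/ml at 37 °C, 5% CO₂, for 48 h. Cells are counted by Coulter counter after 10-fold saline dilution. Read-out is percent growth versus PBS/DMSO controls, expressed as % growth inhibition.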

K562 = assay: Growth inhibition of human K562 cells at 10 uM after 48 hrs by coulter counter method; settings: K562, 48 h, read-out: GI; summary of the method: as §1
MOLT-4 = assay: Growth inhibition of human MOLT4 cells at 10 uM after 48 hrs by coulter counter method; settings: MOLT-4, 48 h, read-out: GI; summary of the method: as §1
RPMI-8226 = assay: Growth inhibition of human RPMI8226 cells at 10 uM after 48 hrs by coulter counter method; settings: RPMI-8226, 48 h, read-out: GI; summary of the method: as §1
SR = assay: Growth inhibition of human SR cells at 10 uM after 48 hrs by coulter counter method; settings: read-out: GI; summary of the method: as §1
A549 = assay: Growth inhibition of human A549 cells at 10 uM after 48 hrs by coulter counter method; settings: A549, 48 h, read-out: GI; summary of the method: as §1
EKVX = assay: Growth inhibition of human EKVX cells at 10 uM after 48 hrs by coulter counter method; settings: read-out: GI; summary of the method: as §1
NCI-H226 = assay: Growth inhibition of human NCI-H226 cells at 10 uM after 48 hrs by coulter counter method; settings: NCI-H226, 48 h, read-out: GI; summary of the method: as §1
NCI-H23 = assay: Growth inhibition of human NCI-H23 cells at 10 uM after 48 hrs by coulter counter method; settings: NCI-H23, 48 h, read-out: GI; summary of the method: as §1
NCI-H322M = assay: Growth inhibition of human NCI-H322M cells at 10 uM after 48 hrs by coulter counter method; settings: read-out: GI; summary of the method: as §1
NCI-H522 = assay: Growth inhibition of human NCI-H522 cells at 10 uM after 48 hrs by coulter counter method; settings: NCI-H522, 48 h, read-out: GI; summary of the method: as §1
HCT-116 = assay: Growth inhibition of human HCT116 cells at 10 uM after 48 hrs by coulter counter method; settings: HCT-116, 48 h, read-out: GI; summary of the method: as §1
HCT-15 = assay: Growth inhibition of human HCT15 cells at 10 uM after 48 hrs by coulter counter method; settings: HCT-15, 48 h, read-out: GI; summary of the method: as §1
HT-29 = assay: Growth inhibition of human HT-29 cells at 10 uM after 48 hrs by coulter counter method; settings: HT-29, 48 h, read-out: GI; summary of the method: as §1
KM12 = assay: Growth inhibition of human KM12 cells at 10 uM after 48 hrs by coulter counter method; settings: KM12, 48 h, read-out: GI; summary of the method: as §1
SF-268 = assay: Growth inhibition of human SF268 cells at 10 uM after 48 hrs by coulter counter method; settings: SF-268, 48 h, read-out: GI; summary of the method: as §1
SF-295 = assay: Growth inhibition of human SF295 cells at 10 uM after 48 hrs by coulter counter method; settings: SF-295, 48 h, read-out: GI; summary of the method: as §1
SNB-19 = assay: Growth inhibition of human SNB19 cells at 10 uM after 48 hrs by coulter counter method; settings: SNB-19, 48 h, read-out: GI; summary of the method: as §1
SNB-75 = assay: Growth inhibition of human SNB75 cells at 10 uM after 48 hrs by coulter counter method; settings: SNB-75, 48 h, read-out: GI; summary of the method: as §1
U-251 = assay: Growth inhibition of human U251 cells at 10 uM after 48 hrs by coulter counter method; settings: U-251, 48 h, read-out: GI; summary of the method: as §1
LOX IMVI = assay: Growth inhibition of human LOXIMVI cells at 10 uM after 48 hrs by coulter counter method; settings: read-out: GI; summary of the method: as §1
Malme-3M = assay: Growth inhibition of human MALME-3M cells at 10 uM after 48 hrs by coulter counter method; settings: read-out: GI; summary of the method: as §1
M14 = assay: Growth inhibition of human M14 cells at 10 uM after 48 hrs by coulter counter method; settings: M14, 48 h, read-out: GI; summary of the method: as §1
MDA-MB-435 = assay: Growth inhibition of human MDA-MB-435 cells at 10 uM after 48 hrs by coulter counter method; settings: MDA-MB-435, 48 h, read-out: GI; summary of the method: as §1
SK-MEL-2 = assay: Growth inhibition of human SK-MEL-2 cells at 10 uM after 48 hrs by coulter counter method; settings: SK-MEL-2, 48 h, read-out: GI; summary of the method: as §1
SK-MEL-28 = assay: Growth inhibition of human SK-MEL-28 cells at 10 uM after 48 hrs by coulter counter method; settings: SK-MEL-28, 48 h, read-out: GI; summary of the method: as §1
SK-MEL-5 = assay: Growth inhibition of human SK-MEL-5 cells at 10 uM after 48 hrs by coulter counter method; settings: SK-MEL-5, 48 h, read-out: GI; summary of the method: as §1
UACC-257 = assay: Growth inhibition of human UACC257 cells at 10 uM after 48 hrs by coulter counter method; settings: UACC-257, 48 h, read-out: GI; summary of the method: as §1
UACC-62 = assay: Growth inhibition of human UACC62 cells at 10 uM after 48 hrs by coulter counter method; settings: UACC-62, 48 h, read-out: GI; summary of the method: as §1
IGROV-1 = assay: Growth inhibition of human IGROV1 cells at 10 uM after 48 hrs by coulter counter method; settings: IGROV-1, 48 h, read-out: GI; summary of the method: as §1
OVCAR-8 = assay: Growth inhibition of human OVCAR8 cells at 10 uM after 48 hrs by coulter counter method; settings: OVCAR-8, 48 h, read-out: GI; summary of the method: as §1
NCI/ADR-RES = assay: Growth inhibition of human NCI/ADR-RES cells at 10 uM after 48 hrs by coulter counter method; settings: read-out: GI; summary of the method: as §1
786-0 = assay: Growth inhibition of human 786-0 cells at 10 uM after 48 hrs by coulter counter method; settings: 786-0, 48 h, read-out: GI; summary of the method: as §1
A498 = assay: Growth inhibition of human A498 cells at 10 uM after 48 hrs by coulter counter method; settings: A498, 48 h, read-out: GI; summary of the method: as §1
ACHN = assay: Growth inhibition of human ACHN cells at 10 uM after 48 hrs by coulter counter method; settings: read-out: GI; summary of the method: as §1
CAKI-1 = assay: Growth inhibition of human Caki1 cells at 10 uM after 48 hrs by coulter counter method; settings: CAKI-1, 48 h, read-out: GI; summary of the method: as §1
SN12C = assay: Growth inhibition of human SN12C cells at 10 uM after 48 hrs by coulter counter method; settings: read-out: GI; summary of the method: as §1
TK-10 = assay: Growth inhibition of human TK10 cells at 10 uM after 48 hrs by coulter counter method; settings: TK-10, 48 h, read-out: GI; summary of the method: as §1
UO-31 = assay: Growth inhibition of human UO31 cells at 10 uM after 48 hrs by coulter counter method; settings: UO-31, 48 h, read-out: GI; summary of the method: as §1
PC-3 = assay: Growth inhibition of human PC3 cells at 10 uM after 48 hrs by coulter counter method; settings: PC-3, 48 h, read-out: GI; summary of the method: as §1
MCF7 = assay: Growth inhibition of human MCF7 cells at 10 uM after 48 hrs by coulter counter method; settings: MCF7, 48 h, read-out: GI; summary of the method: as §1
BT-549 = assay: Growth inhibition of human BT549 cells at 10 uM after 48 hrs by coulter counter method; settings: BT-549, 48 h, read-out: GI; summary of the method: as §1
T47D = assay: Growth inhibition of human T47D cells at 10 uM after 48 hrs by coulter counter method; settings: read-out: GI; summary of the method: as §1
MDA-MB-468 = assay: Growth inhibition of human MDA-MB-468 cells at 10 uM after 48 hrs by coulter counter method; settings: MDA-MB-468, 48 h, read-out: GI; summary of the method: as §1

Measured: inhibition of growth at 10 µM

NC1=CC(N)=NC2SC(c3ccccc3)=NN12 (stereo not given)
16.4%: UACC-257
11.6%: SNB-75
15.8%: IGROV-1
36.6%: UO-31
10.7%: CAKI-1
< 10%: all other assays above

O=C1N=C2SC(c3ccc(Cl)cc3)=NN2C1=O
12.7%: K562
12.1%: MCF7
15.2%: HL-60(TB)
12.2%: BT-549
10.6%: MOLT-4
11.1%: SR
19.7%: NCI-H522
< 10%: all other assays above

NC1=CC(N)=NC2OC(c3ccc(Cl)cc3)=NN12 (stereo not given)
16.3%: PC-3
10.3%: SK-MEL-2
23.8%: UO-31
14%: NCI-H522
20.5%: CAKI-1
< 10%: all other assays above
